The IC50 is the concentration needed to halve the response being measured.

Active and inactive are the calls of the source. No cut-off for these calls is given here.

Data set [1] has as its system HepG2. The data set can be described thus: Cytotoxicity against human HepG2 cells assessed as reduction in cell viability after 48 hrs by sulforhodamine B colorimetric assay. It counts as functional, cell-based. Particulars: HepG2, 48 h. An outline of the steps: (§1)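 Cell lines were kept at 37°C under 5% CO₂. HepG2, Hepa1-6, HeLa and MCF-7 were grown in DMEM with 10% FBS. Caco-2 was grown in DMEM with 20% FBS. HT-29 was grown in McCoy's medium with 10% FBS. The viability assay used 10-μM doxorubicin as positive control. Values marked * came from a single dose curve.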
For orientation: The SRB assay estimates cell density from bound dye.

Data set [2] is described as follows: Cytotoxicity against mouse Hepa1-6 cells assessed as reduction in cell viability after 48 hrs by sulforhodamine B colorimetric assay. It counts as functional, cell-based. Particulars: Hepa1-6, 48 h. An outline of the steps:
as §1

Data set [3] deals with HeLa. The data set can be described thus: Cytotoxicity against human HeLa cells assessed as reduction in cell viability after 48 hrs by sulforhodamine B colorimetric assay. It counts as functional, cell-based. The procedure, abridged: as §1
The test system of another data set is HT-29. The data set can be described thus: Cytotoxicity against human HT-29 cells assessed as reduction in cell viability after 48 hrs by sulforhodamine B colorimetric assay. It counts as functional, cell-based. Particulars: HT-29, 48 h. An outline of the steps:
as §1

A further data set has as its system MCF7. Put plainly: Cytotoxicity against human MCF7 cells assessed as reduction in cell viability after 48 hrs by sulforhodamine B colorimetric assay. It counts as functional, cell-based. Particulars: MCF7, 48 h. An outline of the steps:
as §1

Data set [4] is described as follows: Cytotoxicity against human SKOV3 cells assessed as reduction in cell viability after 48 hrs by sulforhodamine B colorimetric assay. It counts as functional, cell-based. Particulars: SK-OV-3, 48 h. The procedure, abridged:
(§2)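 SKOV3 cells and the retrovirally transduced subclone SKOV3-MDR1-M6/6, which overexpresses P-glycoprotein, were grown in BME with 10% FBS at 37°C under 5% CO₂. Cells were exposed to 0-25 μM for 48 hrs. Viability was read by SRB assay and a dose curve was plotted for each cell line. Paclitaxel served as the reference drug.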

Data set [5] in a line: Cytotoxicity against human SKOV3-MDR1-M6/6 cells assessed as reduction in cell viability at 25 uM after 48 hrs by sulforhodamine B colorimetric assay. It counts as functional. An outline of the steps: as §2
For data set [6], the system named is Hepa1-6. Put plainly: Cytotoxicity against mouse Hepa1-6 cells assessed as reduction in cell viability at 50 uM after 48 hrs by sulforhodamine B colorimetric assay. It counts as functional, cell-based. The procedure, abridged: (§3)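 Primary mouse hepatocytes and Hepa1-6 cells were exposed to graded doses for 48 hrs. Viability was normalized to DMSO-treated cells. Hepa1-6 cells were grown in DMEM with 10% FBS at 37°C under 5% CO₂. 10-μM doxorubicin served as the cytotoxicity positive control.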

The subject of data set [7] is Hepatocyte. Put plainly: Cytotoxicity against hepatocytes (unknown origin) assessed as reduction in cell viability at 50 uM after 48 hrs by sulforhodamine B colorimetric assay. It counts as cell-based. An outline of the steps:
as §3

The subject of data set [8] is Hepa1-6. Put plainly: Cytotoxicity against mouse Hepa1-6 cells assessed as reduction in cell viability at <5 uM after 48 hrs by sulforhodamine B colorimetric assay. It counts as functional, cell-based. The procedure, abridged:
as §3

The subject of data set [9] is Hepatocyte. Put plainly: Cytotoxicity against hepatocytes (unknown origin) assessed as reduction in cell viability at <5 uM after 48 hrs by sulforhodamine B colorimetric assay. It counts as cell-based. The procedure, abridged:
as §3

Data set [10] has as its system HeLa. The data set can be described thus: Induction of apoptosis in human HeLa cells assessed as membrane blebbing at 2 uM after 12 hrs by microscopy. It counts as functional, cell-based. An outline of the steps: (§4)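 HeLa cells were seeded at 1.5-2.0×10^5 cells/well and treated. Membrane blebbing and cell shrinkage were assessed by light microscopy after 8, 12 or 15 hrs.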

Data set [11] has as its system HeLa. Put plainly: Induction of apoptosis in human HeLa cells assessed as membrane blebbing at 2 uM after 8 hrs by microscopy. It counts as functional, cell-based. Particulars: in the assay text read “12 hrs” for “8 hrs”. The procedure, abridged:
as §4

The subject of data set [12] is HeLa. Put plainly: Induction of apoptosis in human HeLa cells assessed as membrane blebbing at 2 uM after 15 hrs by microscopy. It counts as functional, cell-based. Particulars: in the assay text read “12 hrs” for “15 hrs”. The procedure, abridged:
as §4

Data set [13] relates to HeLa. The data set can be described thus: Induction of apoptosis in human HeLa cells assessed as PARP cleavage at <10 uM after 12 hrs by Western blotting. It counts as functional, cell-based. An outline of the steps:
(§5)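 HeLa cells were treated for 12 hrs and lysed in 0.5% SDS buffer (50 mM Tris pH 8.0, 1 mM DTT, phosphatase and protease inhibitors). Lysates were western blotted with anti-PARP for full-length and cleaved PARP. 1 μM staurosporine served as positive control.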
(In general: Immunoblotting shows a protein as a band on a membrane.)

For data set [14], the system named is HeLa. Put plainly: Induction of apoptosis in human HeLa cells assessed as PARP cleavage at 10 uM after 12 hrs by Western blotting. It counts as functional, cell-based. An outline of the steps: as §5
The nature of data set [15]: Drug localization in cytoplasmic membrane of human HepG2 cells at 30 uM for 3 hrs by epifluorescent microscopy. It counts as ADME, cell membranes. Particulars: hepg2, 3 h.
A short description of data set [16]: Drug localization in cytoplasmic membrane of human HepG2 cells at 30 uM for 3 hrs by BODIPY TR-labelling based confocal microsocopy. It counts as ADME, cell membranes. Particulars: hepg2, 3 h. An outline of the steps:
(§6)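 Cells (200,000/well) were seeded on coverslips and incubated overnight at 37°C, then treated for 4 hrs (50 μM) or 3 hrs. They were rinsed with PBS/BSA and stained with 5 µM BODIPY TR-labeled sphingolipids for 30 min at 4°C. Cells were fixed in 4% paraformaldehyde, permeabilized with 0.2% Triton X-100, and examined by confocal microscopy using 1 µm Z-stacks.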

Data set [17] in a line: Drug localization in […] rich regions of cytoplasmic membrane of human HepG2 cells at 3 uM for 2 hrs by BODIPY TR-labeled sphingolipids detection based Western blotting. It counts as ADME, cell-based. Particulars: hepg2, 2 h. An outline of the steps: (§7)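 HepG2 cells (1x10^6/plate) were treated for 4 hrs at 5 μM or for 2 hrs at 3 μM, then stained with 5 μM BODIPY TR sphingolipids for 30 min at 4°C. Cells were lysed in PBS with 0.5% Brij-96, and lysates were normalized by BCA. Lysates were separated on a step OptiPrep gradient (2.5–30%) at 125,000 g for 12 hrs. Fractions were analysed for compound fluorescence and blotted for Thy-1, Lyn and GAPDH.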

The nature of data set [18]: Cytotoxicity against human SKOV3-MDR1-M6/6 cells assessed as reduction in cell viability after 48 hrs by sulforhodamine B colorimetric assay. It counts as functional, cell-based. Particulars: SKOV3-MDR1-M6/6, 48 h. An outline of the steps:
as §2

Data set [19] can be described thus: Cytotoxicity against human Caco2 cells assessed as reduction in cell viability after 48 hrs by sulforhodamine B colorimetric assay. It counts as functional, cell-based. Particulars: Caco-2, 48 h. An outline of the steps: as §1
The test system of data set [20] is HepG2. The data set can be described thus: Drug localization human HepG2 cells at 50 uM for 4 hrs by epifluorescent microscopy. It counts as ADME, cell-based. Particulars: hepg2, 4 h.
A short description of data set [21]: Drug localization in cytoplasmic membrane of human HepG2 cells at 50 uM for 4 hrs by BODIPY TR-labelling based confocal microsocopy. It counts as ADME, cell membranes. Particulars: hepg2, 4 h. An outline of the steps: as §6
Data set [22] is described as follows: Drug localization in […] rich regions of cytoplasmic membrane of human HepG2 cells at 5 uM for 4 hrs by BODIPY TR-labeled sphingolipids detection based Western blotting. It counts as ADME, cell-based. Particulars: hepg2, 4 h. The procedure, abridged:
as §7

For the compound `O=C(CCC(=O)N1CCCCC1)Nc1cc2cccc3ccc4cccc1c4c32`, the IC50 (in the data set on HepG2 [1]; in [2]; with HeLa [3]) was > 30 µM each time.
In the case of `O=C(CCCC(=O)N1CCCCC1)Nc1cc2cccc3ccc4cccc1c4c32`, the IC50 (in data set [2]; in the data set with HT-29; with HeLa [3]; with MCF7) was > 30 µM in each case.
On to `CC(=O)O[C@H]1C(=O)[C@@]2(C)[C@H]([C@H](OC(=O)c3ccccc3)[C@]3(O)C[C@H](OC(=O)[C@H](O)[C@@H](NC(=O)c4ccccc4)c4ccccc4)C(C)=C1C3(C)C)[C@]1(OC(C)=O)CO[C@@H]1C[C@@H]2O` [PACLITAXEL], for which the IC50 in [4] was < 0.001 µM. Besides, in data set [5], the Activity worked out at 40%.
In the case of `c1cc2ccc3cccc4c(NCCCCN5CCCCC5)cc(c1)c2c34`, the 50% inhibitory concentration (IC50) was found to be 1.4 µM in the data set with HepG2 [1]; 2.5 µM in data set [2]; 2.98 µM with HT-29; 2.6 µM in the data set on HeLa [3]; 1.1 µM with MCF7; 5 µM in [4]. For the same compound, the IC50 in data set [18] was found to be 6.4 µM. Besides, the outcome with Hepa1-6 [6], with Hepa1-6 [8], in the data set on HeLa [10], in the data set on HeLa [11], in the data set on HeLa [12] and in the data set with HeLa [14] was Active. The values for the Activity result with Hepatocyte [7] and in the data set on Hepatocyte [9] were “Toxic” and “Non-toxic”, respectively. In addition, in the data set on HeLa [13], the outcome was inactive. In addition, the Drug uptake entry in [15], in data set [16] and in data set [17] was “Active” throughout.
With `CN1CCN(CCCCNc2cc3cccc4ccc5cccc2c5c43)CC1`, the IC50 is 2.4 µM in the data set with HepG2 [1]; 1.1 µM in data set [2]; 4.8 µM in the data set on HT-29; 4.1 µM in the data set on HeLa [3]; 2.6 µM with MCF7; 7.23 µM in data set [19]. In addition, the half-inhibitory concentration (IC50) turned out to be 5.5 µM in data set [4] and 6.2 µM in [18]. For the same compound, the outcome in the data set with Hepa1-6 [6], in the data set with Hepa1-6 [8], in the data set on HeLa [10], in the data set with HeLa [11], with HeLa [12] and in the data set with HeLa [14] was Active. The results for the Activity entry in the data set on Hepatocyte [7] and with Hepatocyte [9] were “Toxic” and “Non-toxic”, respectively. Moreover, the result with HeLa [13] was inactive. Also, the Drug uptake entry in data set [15], in data set [16] and in [17] was “Active” in each case.
Regarding `CC(C)COCNc1cc2cccc3ccc4cccc1c4c32`, the half-maximal inhibitory concentration (IC50) with HepG2 [1] was 39.6 µM; in data set [2], 9.9 µM; in the data set with HT-29 it was 14 µM; with HeLa [3] it was 9.8 µM; in data set [19], > 50 µM. In addition, the Drug uptake result (with HepG2 [20]; in data set [21]; in [22]) was “Active” in each case.
`CC(C)COC(=O)Nc1cc2cccc3ccc4cccc1c4c32`: the IC50 with HepG2 [1] is 30.4 µM; in [2], 5.9 µM; in the data set with HT-29, 20.7 µM; in the data set with HeLa [3], 16.2 µM; in [19], 36.3 µM.
For `CN1CCN(C(=O)CCC(=O)Nc2cc3cccc4ccc5cccc2c5c43)CC1`, the half-maximal inhibitory concentration (IC50) in the data set with HepG2 [1] came out at 16.9 µM; in [2] it was 14.8 µM; with HT-29, 19.3 µM; in the data set with HeLa [3], 16.8 µM; in the data set on MCF7, 14.1 µM.
As to `c1cc2ccc3cccc4c(NCCCCCN5CCCCC5)cc(c1)c2c34`, the IC50 with HepG2 [1] is 18.8 µM; in data set [2] it was 18.3 µM; in the data set with HT-29, 19.8 µM; in the data set on HeLa [3] it was 18.2 µM; with MCF7, 14.1 µM.

These data come from ChEMBL document CHEMBL3351416, “Design, synthesis and biological evaluation of novel pyrenyl derivatives as anticancer agents” (Eur J Med Chem, 2015).
